Screening data deposited in PubChem BioAssay by Johns Hopkins Ion Channel Center.
An excerpt weighted towards active compounds, which were near 3.8% of everything screened.
KCNK3 inh = human KCNK3 channel inhibition, primary screen; O14649; CHO-KCNK3 thallium flux, FluxOR fluorescence; active compounds read low; 0.84% of 340,000 active; AID 602410; B-score at 10 µM;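 active means B-score under library mean minus 4 SD, starting fluorescence ratio at most library mean plus 5 SD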;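 further: more negative B-score means stronger inhibition of thallium flux through KCNK3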
hERG rescue = compounds protecting human hERG from proarrhythmic drug block; AID 1511; 0.51% of 310,000 active; Q12809; activation (rescue from dofetilide block), less the hit threshold, % at 10 µM; CHO-hERG, FluxOR thallium flux, dofetilide IC70 present;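 active means activation above the mean of controls blocked by dofetilide plus 5 SD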;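 further: thallium influx through hERG after potassium depolarization seen as dye fluorescence rise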
KCNQ1 act = human KCNQ1 channel potentiation or activation; P51787; CHO-K1 KCNQ1, thallium flux FluxOR fluorescence; active compounds read high; B-score at 10 µM; 0.35% of 310,000 active;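 active means fluorescence ratio B-score, a plate-corrected score, at least three library SD, with initial intensity B-score within 5 SD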
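Medium – assay buffer, equal DMSO in all wells · Material – CHO-K1 cell line with stable KCNQ1 potassium channel expression · Signal – kinetic FluxOR thallium fluorescence, 10-s 1-Hz baseline, 110-s post-stimulus read · Compound – single concentration per compound, DMSO matched to controls · Schedule – 37 °C overnight plating, 90-min dark dye load, 20-min compound pretreatment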
Kir21 block = inhibitors of mouse Kir2.1 inward-rectifier potassium channel | P35561 | HEK293-Kir2.1, FluxOR thallium flux fluorescence; active compounds read low | B-score at 10 µM | 0.85% of 310,000 active | AID 1672;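 active means fluorescence ratio B-score at or below minus 3 SD of library scores, with starting-brightness B-score within 2 SD, cut at about -4.2 in these data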;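 further: channel flux triggered by added potassium and thallium sulfate stimulus; B-score of peak minus minimum fluorescence over baseline after thallium stimulus; more negative B-score means stronger Kir2.1 block with less thallium influx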
Target sequence (P35561 whole entry, looked up): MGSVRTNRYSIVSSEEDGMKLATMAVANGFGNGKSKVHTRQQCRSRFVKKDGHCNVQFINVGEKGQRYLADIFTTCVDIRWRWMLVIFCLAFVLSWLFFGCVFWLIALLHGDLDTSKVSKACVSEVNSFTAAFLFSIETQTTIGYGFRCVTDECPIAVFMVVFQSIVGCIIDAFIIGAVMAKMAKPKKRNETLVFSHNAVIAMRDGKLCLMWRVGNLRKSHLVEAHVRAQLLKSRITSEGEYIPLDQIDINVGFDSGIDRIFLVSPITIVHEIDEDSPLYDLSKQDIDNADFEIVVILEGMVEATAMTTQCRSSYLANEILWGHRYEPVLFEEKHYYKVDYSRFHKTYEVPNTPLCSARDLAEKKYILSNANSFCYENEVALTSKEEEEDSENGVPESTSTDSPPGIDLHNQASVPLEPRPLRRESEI
KCNQ1 inh = inhibitors of human KCNQ1 potassium channel; 1.3% of 310,000 active; CHO-K1 KCNQ1, FluxOR thallium flux fluorescence; active compounds read high; B-score at 10 µM; P51787;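 active means compounds whose thallium flux B-score, printed positive for inhibition, exceeds three library SD while starting fluorescence stays within three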;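 further: channel opened by potassium depolarization with thallium stimulus after 20 min compound exposure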
KCNK9 block = blocks the human KCNK9 two-pore domain potassium channel | HEK293 KCNK9, FluxOR thallium flux fluorescence; active compounds read low | 1.2% of 310,000 active | AID 488922 | B-score at 10 µM;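 active means ratio B-score over 3 SD below the library mean, with starting fluorescence within 5 SD of its mean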;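 further: negative B-score means less thallium flux so channel inhibition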
KCNK9 block conf = confirmation of human KCNK9 potassium channel inhibitors; shares compounds with KCNK9 block; HEK293 KCNK9 cells, FluxOR thallium flux fluorescence; inhibition, % at 10 µM; 43% of 4,900 active; AID 492992;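 active means thallium signal inhibited by more than 5 SD of the compound-free buffer control wells, on both duplicate plates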;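 further: 0% = assay buffer control wells without compound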
Kir2-1 spec = tests whether KCNK9 modulators also affect mouse Kir2.1; shares compounds with KCNK9 block; Kir2.1 cells, FluxOR thallium flux fluorescence; inhibition, % at 10 µM; 4% of 4,900 active; AID 492993;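 active means thallium signal drop more than 5 SD beyond the mean of the no-compound control wells, seen in both duplicate plates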;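 further: signal is fluorescence rise after thallium addition divided by baseline fluorescence; plate controls were assay buffer only for no effect and full block by chlorpromazine control for full effect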
HEK293 Tl ctr = non-induced cell nonspecific activity of KCNK9 modulators; non-induced KCNK9-HEK293, FluxOR thallium flux; inhibition, % at 10 µM; AID 492997; 40% of 4,900 active; shares compounds with KCNK9 block;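 active means thallium signal drop beyond 5 SD of the untreated control mean, on both duplicate plates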;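 further: plate controls were buffer only IC0 wells for no effect and SID17386958 at its maximal inhibitory level for full effect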
An asterisk follows results filed as active; i = inactive; x = no result given.

SMILES | KCNK3 inh | hERG rescue | KCNQ1 act | Kir21 block | KCNQ1 inh | KCNK9 block | KCNK9 block conf | Kir2-1 spec | HEK293 Tl ctr
OCC1(Cc2cccc(Cl)c2)CCCN(Cc2sc(N3CCCC3)nc2Cl)C1 (configuration not stated) | i | -11.7 | i | 0.04 | i | i | i | i | i
CCC(Oc1ccccc1)C(=O)Nc1ccccc1OC (configuration not stated) | i | -7.5 | i | -1.16 | i | i | x | x | x
COc1ccc(OC)c(NC(=O)c2ccc(-c3cccs3)cc2)c1 | i | -5.1 | i | 0.48 | i | -13.2* | 66.0%* | i | 35.0%*
Clc1ccc(C2Nc3cccc4cccc(c34)N2)cc1 | i | -5.4 | i | -1.51 | i | i | x | x | x
C/C(=N\NC(=O)c1nn(C)c(C)c1Br)c1ccc(NC(=O)c2ccccc2F)cc1 | i | -15.1 | i | 0 | i | -11.6* | 63.5%* | i | 26.0%*
Cn1c(CNC(=O)c2ccccc2F)nnc1SCC(=O)Nc1nncs1 | i | -2.6 | i | 0.35 | i | i | x | x | x
Brc1cc2c(cc1C1Nc3ccccc3C3C=CCC31)OCO2 (configuration not stated) | i | -11.8 | i | 2.16 | i | -8.29* | 56.5%* | i | 41.5%*
Cc1ccc(CN2CCSc3ccc(C(=O)NC4CCCC4)cc32)cc1 | i | -7.7 | i | 1 | i | -11* | 52.5%* | i | 31.0%*
O=C(/C=C/c1cccs1)N1CCC2(CC1)Oc1ccc(Cl)cc1C(=O)C21CC(c2ccccc2)=NO1 (configuration not stated) | i | -6.1 | i | 0.68 | i | i | x | x | x
CNCCOc1ccccc1-c1ccccc1 | i | -2.2 | i | -0.59 | i | i | x | x | x
Nc1ncnc(NC2CCS(=O)(=O)C2)c1[N+](=O)[O-] (configuration not stated) | i | -0.5 | i | 0.52 | i | i | x | x | x
Cn1c(=O)c2nc(-c3ccc(Cl)cc3Cl)oc2c2ccccc21 | i | -4.4 | i | 0.87 | i | -10.2* | 27.5%* | i | 32.5%*
CC(/C=C1\SC(=S)N(C(C(=O)O)C(C)C)C1=O)=C\c1ccccc1 (configuration not stated) | i | -14.7 | i | 2.44 | i | i | i | i | i
O=C(COC(=O)c1ccccc1NC(=O)c1ccccc1)c1cccc([N+](=O)[O-])c1 | i | -10.8 | i | -0.06 | i | -13.6* | 69.0%* | i | 32.5%*
CC(Cc1cccs1)NC(=O)Nc1ccc(Cl)cc1 (configuration not stated) | i | -3.9 | i | -0.1 | i | i | x | x | x
CC12C=CC(=O)C=C1CCC1C2C(=O)CC2(C)C1CCC2(O)C(=O)CO (configuration not stated) | i | x | x | x | x | x | x | x | x
COc1ccccc1/C=C/CN1CCCC(CO)(Cc2cccc(Cl)c2)C1 (configuration not stated) | i | -18.7 | i | 0 | i | i | i | i | i
C/C(=N\NC(=S)NCCc1ccccc1)c1ccc(C)cc1 | i | -11.7 | i | 1.91 | i | i | i | i | i
CCN1/C(=C/c2cc[n+](CCCS(=O)(=O)[O-])c3ccccc23)Sc2ccccc21 | i | -8.3 | i | 0 | i | i | x | x | x
CC(C)CN1CCC(=O)N(CCSc2ccc(Br)cc2)CC1 | i | -5.6 | i | -1.45 | i | i | i | i | i
CCOc1ccc(-c2nc(C#N)c(N3CCCCCC3)o2)cc1 | i | -19.7 | i | -1.92 | i | -8.57* | 49.5%* | i | 40.0%*
O=C(NCCN1CCc2ccccc2C1)Nc1ccc([N+](=O)[O-])cc1 | i | -16.7 | i | -2 | i | i | x | x | x
CCc1ccc2nc(SCC(=O)NCC3CCCO3)c(C#N)cc2c1 (configuration not stated) | i | -4.4 | i | 0.15 | i | i | i | i | i
Cc1c(OCC(=O)NC2CC(C)(C)NC(C)(C)C2)ccc2c1oc(=O)c1ccccc12 | i | -8.6 | i | -2.11 | i | i | x | x | x
Cc1ccc(C)c(OCc2cc(C(=O)N3CC[C@@H]4CCCC[C@H]4C3)no2)c1 | i | -12.6 | i | 0 | i | i | i | i | 23.5%*
SMILES | KCNK3 inh | hERG rescue | KCNQ1 act | Kir21 block | KCNQ1 inh | KCNK9 block | KCNK9 block conf | Kir2-1 spec | HEK293 Tl ctr
Oc1cc(Br)ccc1C=Nc1ccc(N2CCCCC2)cc1 | i | -9.6 | i | -0.33 | i | i | x | x | x
CC(C)(C)c1ccc(OCC(O)CN2CCN(c3ccccn3)CC2)cc1 (configuration not stated) | i | -10.5 | i | 1.26 | i | i | x | x | x
C=CCn1c(COc2ccc3c(c2)CCCC3)nnc1SCC(=O)Nc1cccc(SC)c1 | i | -10.4 | i | -0.01 | 9* | i | i | i | 29.5%*
Cc1cc(C(=O)N2CCCC(N3CCN(c4cccc(C(F)(F)F)c4)CC3)C2)nn1C (configuration not stated) | i | -6.6 | i | 0.07 | i | i | i | i | i
CC(C)C1C(c2ccccc2)N(C)C(c2ccccc2)CC1(O)c1ccccc1 (configuration not stated) | i | -8.8 | i | 0.58 | i | i | x | x | x
Cc1cc(C)c2oc(C(=O)Nc3ccc(S(=O)(=O)N4CCC(C)CC4)cc3)cc(=O)c2c1 | i | -2.3 | i | 1.05 | i | i | x | x | x
O=C(Nc1cc(S(=O)(=O)N2CCOCC2)ccc1Cl)C(=O)c1c(-c2ccccc2)cc2ccccn12 | i | -4.7 | i | -0.09 | i | -8.2* | i | i | i
COC(=O)c1cn(-c2ccccc2)nc1C(=O)OC | i | -8.8 | i | 1 | i | i | x | x | x
Cc1ccc(C2CC2C(=O)NNC(=S)Nc2cccc(C)c2)cc1 (configuration not stated) | i | 0.0 | i | -0.33 | i | i | i | i | i
COc1ccccc1OCc1ccc(C(=O)N(C)c2ccccc2)o1 | i | -6.1 | i | 0.23 | i | i | x | x | x
